Compound activity: PubChem BioAssay, several laboratories
GRIN3A LBD mod: modulators (binders) of human NR3A ligand-binding domain | Tm shift relative to glycine control, % at 25 µM | NR3A LBD differential scanning fluorimetry, Tm shift; 0% = protein alone, 100% = glycine-bound protein | AID 1259313 | 340,000 compounds, 2.5% hits;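 active = melting temperature shift of at least 10% of the positive control shift, at one fixed dose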
Hep lipid drop: hepatic lipid droplet formation modulation; AML12 mouse hepatocytes, oleate lipid droplets, BODIPY imaging; inhibition, % at 6.5 µM; 240,000 compounds, 0.4% hits; AID 1656;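 active = lipid droplet intensity inhibited by at least 50%, with more than 500 cells counted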
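material = mouse AML12 hepatocyte cell line, fixed after treatment | also added = 100 µM oleic acid challenge | doses = compound at 6.5 µM only | schedule = overnight exposure | technique = Image-based BODIPY and DAPI two-channel analysis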
GC-B act: GC-B (human) receptor activation; AID 1920062; 370,000 compounds, 0.11% hits; activation, % at 10 µM; HEK293-GC-B cells, CNP EC30, cGMP TR-FRET; 0% at EC30 CNP, 100% saturating CNP;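 active = activation at 10 µM reaching about 35% in either raw or pattern-adjusted values, limit read from the data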
NPR1 activator: GC-A (human) enzyme activation; P16066; HEK293 GC-A cells, cGMP TR-FRET, EC30 ANP; 0% at EC30 ANP, 100% saturating ANP; activation, % at 10 µM; 370,000 compounds, 0.14% hits; AID 1671463; in the data active = activation above about 40%
GASC-1 inh: blocks human GASC-1 demethylase activity; GST-JMJD2C(1-420) H3K9me3 demethylation, DELFIA europium; 330,000 compounds, 0.069% hits; Q9H3R0; inhibition, % at 2.35 µM;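 active = more than half of a compound's replicate wells show inhibition beyond 50%, single wells judged on their own value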;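 note: signal counts dimethyl H3K9 product captured on neutravidin plate; 0% = median of DMSO wells and 100% = 0.3 times that DMSO median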
aDG glyco up: alpha-DG glycosylation activation. Pro5-aDG cells, alpha-DG glycosylation AlphaScreen (IIH6); 0% Pro5, 100% B10-LARGE cell signal. activation, % at 10 µM. 360,000 compounds, 0.22% hits. AID 624168;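 active = activation of at least 8% versus controls, or a plate z-score of at least 8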;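 note: Pro5 are CHO cells carrying HIG-tagged alpha-DG that lacks glycosylation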
* = called active by the depositor; ? = inconclusive; . = not tested or not shown. In the library only some 3% were active in any assay of this set; here they are far more common.

SMILES	GRIN3A LBD mod	Hep lipid drop	GC-B act	NPR1 activator	GASC-1 inh	aDG glyco up
CC(=O)Oc1cccc(/C=C2\Sc3ccccc3C2=O)c1	17*	3	-6	-27	-24	0
Cc1cccc(C(=O)Nc2nc(C)c(C(=O)Nc3ccc4c(c3)CCC4)s2)c1	28*	.	-5	-2	1	0
CC(=O)Nc1sc2c(c1-c1nc3ccccc3s1)CCCN(C(C)C)C2	.	.	1	9	.	.
Cc1csc(CNC(=O)c2cc(COc3c(C)cccc3C)on2)n1	-2	-4	0	0	.	0
FC(F)(F)c1ccccc1Cn1ccc2ccc(-c3ccc4ccn(Cc5ccccc5)c4c3)cc21	.	.	1	2	.	.
CCCCCCCCN1C(=O)N2Cc3cc(OC)ccc3C2CS1(=O)=O (stereo not drawn)	.	.	7	-1	.	.
COCCC1CCCCN1C(=O)c1ccc2nc(Cc3ccccc3F)oc2c1 (stereo not drawn)	0	-2	-2	0	1	0
O=C(CSc1nnc(-c2ccc3c(c2)OCO3)n1-c1ccccc1)c1ccc(Cl)cc1	3	-2	0	-3	-1	0
Cc1[nH]c2ccccc2c1N=Nc1ccccc1F	13*	14	-6	2	3	0
O=C(N/N=C1/SCC(=O)N1Cc1ccco1)c1ccccc1F	16*	-1	-4	-1	15	0
CCOc1cc(-c2sc(Nc3cc(C)ccc3OC)n[n+]2-c2ccccc2)ccc1OC	13*	.	-13	-8	.	0
O=C(N/N=C/c1cc(Br)cs1)c1c[nH]c2ccccc12	38*	8	4	3	6	0
Cc1cc(Oc2cccnc2)ccc1NC(=O)Cc1c[nH]c2ccccc12	.	.	-2	-2	.	.
O=C(Nc1ccc(O)cc1)c1cccc(Oc2ccc([N+](=O)[O-])cc2)c1	32*	-4	3	4	-11	0
O=C(NNc1c2ccccc2nc2ccccc12)c1ccccc1O	18*	24	4	16	2	0
Cc1ccccc1CN1CCCCC(NC(=O)c2cc(-c3ccccc3)no2)C1=O (stereo not drawn)	.	.	1	5	.	.
COc1ccc(Cl)cc1NC(=O)COC(=O)Cc1cc(OC)c(OC)c(OC)c1	17*	.	-4	-4	-6	0
CCCN(CCC)Cc1c(C(=O)N/N=C/c2ccoc2)nnn1-c1nonc1N	5	8	4	-3	23	0
Cc1ccc(NC(=O)N2N=C(c3ccc(F)cc3)CC2c2ccc(F)cc2)cc1 (stereo not drawn)	19*	-2	-2	5	4	0
O=C(N/N=C/c1ccncc1)/C(=C/c1ccccc1)NC(=O)c1ccccc1	-1	-5	-4	-7	8	0
Cc1ncc(CO)c(/C=N/Nc2cccc(Cl)n2)c1O	15*	-16	15	8	1	0
OCc1csc(=Nc2ccccc2)n1-c1ccccc1	-1	.	-4	0	57*	0
C/C(=N\NC(=O)c1c[nH]c2ccccc12)c1ccc2c(c1)OCO2	7	-2	1	-3	-6	0
COC(=O)[C@]12C[C@H](CC(=O)N3CCCCC3)C(=O)N(CCc3ccc(OC)c(OC)c3)C1=C[C@H](C(C)(C)C)O[C@@H]2C	.	.	-6	-4	.	.
COc1cccc(-c2cc(C(=O)Nc3cccc(O)c3)no2)c1	24*	.	-10	7	-8	0
SMILES	GRIN3A LBD mod	Hep lipid drop	GC-B act	NPR1 activator	GASC-1 inh	aDG glyco up
O=C(NC(=S)N1CCCC1)c1ccccc1F	1	.	3	3	4	0
Cc1cn(-c2cc(C(=O)Nc3ccc(C)c(NC(=O)C(=O)c4c[nH]c5ccccc45)c3)cc(C(F)(F)F)c2)cn1	12*	-26	1	2	?	0
Cc1ccccc1CC(=O)Nc1nnc(-c2cccnc2)s1	.	.	-5	-1	.	.
CCOC(=O)c1nn(-c2ccc(C)cc2)cc1O	0	-4	1	2	5	0
CCc1nnc(NC(=O)c2ccc(-c3ccc(F)cc3)o2)s1	16*	13	-5	0	14	0
NS(=O)(=O)c1ccc(NC(=O)COC(=O)c2cn(-c3ccccc3)nc2-c2ccc(F)cc2)cc1	16*	5	-6	-5	0	0
CCCC1CCC2(CCC(=O)N2CCSc2ccccc2)CC1 (stereo not drawn)	.	.	-1	1	.	.
O=C(Nc1ccccc1Br)C1CCN(S(=O)(=O)c2cccs2)CC1	2	.	3	2	2	0
COc1ccc(C2/C=C\CC(NC(=O)OCC3c4ccccc4-c4ccccc43)CC(=O)N2Cc2ccccc2F)cc1 (stereo not drawn)	14*	.	.	.	.	0
CCOC(=O)CC[C@H]1CC[C@]2(CCCN(C3CCCCC3)C2)O1	.	.	-1	3	.	.
CCOc1ccccc1OCCCC(=O)OCC(=O)Nc1cccc(Cl)c1	-8	-30	-1	1	-1	0
CC(C)C[C@H](NC1(C(=O)NC2CCCCC2)CCCCC1)C(=O)NCCc1c[nH]c2ccccc12	.	.	-9	-2	.	.
COc1ccc(Nc2nc(N3CCOCC3)nc(N3CCOCC3)n2)cc1Cl	-2	-3	4	3	8	0
COc1cccc(C(=O)Nc2cc(NC(=O)c3cccs3)ccc2C)c1	-1	17	2	2	2	0
COc1ccc(/C=C/c2ccc(=O)n(Cc3ccccc3)n2)cc1	15*	-21	2	-3	18	1
COc1ccc(-c2csc(C(C)(O)c3ccc(F)c(F)c3)n2)cn1 (stereo not drawn)	.	.	-9	-1	.	0
O=C(COC(=O)C1(c2ccc(F)cc2)CCCC1)NCc1ccc2c(c1)OCO2	16*	46	-8	-1	11	1
CCCN1C(=O)/C(=C/c2ccco2)SC1=Nc1ccc(OC)cc1	21*	6	.	.	-6	0
Cc1[nH]c2ccccc2c1/C=N/NC(=S)NCc1ccccc1	23*	-1	-3	4	15	0
Cn1cccc1CC(=O)NNC(=S)Nc1ccc(Cl)cc1Cl	-4	-11	-3	1	-1	0
Oc1cccc(NC(=S)Nc2ccc(SC(F)F)cc2)c1	16*	-26	1	8	-9	0
Cc1ccc(NC(=S)N(Cc2cccs2)Cc2cc3cccc(C)c3[nH]c2=O)cc1	15*	-14	-1	-4	13	0
CC(=O)c1ccc(NC(=S)N(C)C2CCN(C)CC2)cc1	20*	-13	4	1	-2	0
